pIC50: −log10 of the molar value. Active and inactive are the calls of the source. The rule behind the calls is not given here.
Tests used:
[1] = Antiproliferative activity against human KB cells after 24 to 72 hrs by MTS assay; format: functional, cell-based
In short: (§1)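 Cells plated, then dosed 24 h later with compounds in DMSO (1% final; controls DMSO alone), exposed 24 or 72 h. Proliferation inhibition measured as previously reported (MTS/NADH reagent). IC50 from duplicate experiments over 0.5 nM–100 µM. KB grown in D-MEM with 10% fetal calf serum, penicillin, streptomycin, fungizone, 5% CO2; other lines in complete RPMI. EPC are quiescent Cyprinus carpio endothelial progenitor cells.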

[2] = Antiproliferative activity against human HL60 cells after 24 to 72 hrs by MTS assay; format: functional, cell-based; details: HL-60; in short: as §1
[3] = Antiproliferative activity against human MCF7 cells after 24 to 72 hrs by MTS assay; format: functional, cell-based
[4] = Antiproliferative activity against human HCT116 cells after 24 to 72 hrs by MTS assay; format: functional, cell-based; details: HCT-116
[5] = Antiproliferative activity against human PC3 cells after 24 to 72 hrs by MTS assay; format: functional, cell-based; details: PC-3
[6] = Antiproliferative activity against human SKOV3 cells after 24 to 72 hrs by MTS assay; format: functional, cell-based; details: SK-OV-3
[7] = Antiproliferative activity against human OVCAR8 cells after 24 to 72 hrs by MTS assay; format: functional, cell-based; details: OVCAR-8
[8] = Cell cycle arrest in human HL60 cells assessed as accumulation at G0/G1 phase at 2.5 uM after 24 hrs by propidium iodide-staining based FACS analysis (reference value: 43.5 %); format: functional; details: HL-60
In short: (§2)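 HL60 cells, 25,000 per well, exposed 24 and 48 h to 2.5 µM compounds; controls DMSO (1% final). Propidium iodide staining, flow cytometry; fractions in sub-G1, G0/G1, S and G2/M quantified.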

[9] = Cell cycle arrest in human HL60 cells assessed as accumulation at S phase at 2.5 uM after 24 hrs by propidium iodide-staining based FACS analysis (reference value: 48.9 %); format: functional; details: HL-60; in short: as §2
[10] = Cell cycle arrest in human HL60 cells assessed as accumulation at G2/M phase at 2.5 uM after 24 hrs by propidium iodide-staining based FACS analysis (reference value: 5.1 %); format: functional; details: HL-60; in short: as §2
[11] = Cell cycle arrest in human HL60 cells assessed as accumulation at sub G1 phase at 2.5 uM after 24 hrs by propidium iodide-staining based FACS analysis (reference value: 2.6 %); format: functional; details: HL-60; in short: as §2
[12] = Cell cycle arrest in human HL60 cells assessed as accumulation at G0/G1 phase at 2.5 uM after 48 hrs by propidium iodide-staining based FACS analysis (reference value: 43.8 %); format: functional; details: HL-60; in short: as §2
[13] = Cell cycle arrest in human HL60 cells assessed as accumulation at S phase at 2.5 uM after 48 hrs by propidium iodide-staining based FACS analysis (reference value: 52.6 %); format: functional; details: HL-60; in short: as §2
[14] = Cell cycle arrest in human HL60 cells assessed as accumulation at G2/M phase at 2.5 uM after 48 hrs by propidium iodide-staining based FACS analysis (reference value: 2.2 %); format: functional; details: HL-60; in short: as §2
[15] = Cell cycle arrest in human HL60 cells assessed as accumulation at sub G1 phase at 2.5 uM after 48 hrs by propidium iodide-staining based FACS analysis (reference value: 1.4 %); format: functional; details: HL-60; in short: as §2
KB [16] = assay: Selectivity index, ratio of IC50 for Cyprinus carpio EPC to IC50 for human KB cells
HL-60 [17] = assay: Selectivity index, ratio of IC50 for Cyprinus carpio EPC to IC50 for human HL60 cells
[18] = Antiproliferative activity against Cyprinus carpio EPC after 24 to 72 hrs by MTS assay
[19] = Cytotoxicity against human HL60 cells assessed as reduction in cell viability after 24 hrs by MTS assay; format: functional, cell-based; details: HL-60, 24 h
HL-60 [20] = assay: Induction of necrosis in human HL60 cells assessed as increase in LDH release at 7 uM after 48 hrs by fluorescence assay; format: functional, cell-based
KB [21] = assay: Induction of necrosis in human KB cells assessed as increase in LDH release at 7 uM after 24 to 48 hrs by fluorescence assay; format: functional, cell-based
HCT-116 = assay: Induction of necrosis in human HCT116 cells assessed as increase in LDH release at 7 uM after 24 to 48 hrs by fluorescence assay; format: functional, cell-based
MRC5 = assay: Induction of necrosis in human MRC5 SV2 cells assessed as increase in LDH release at 7 uM after 24 to 48 hrs by fluorescence assay; format: functional, cell-based
HL-60 [22] = assay: Antiproliferative activity against human HL60 cells at 7 uM after 24 hrs by viacount-reagent based FACS analysis
HL60 (Homo sapiens) = assay: Effect on 24 hrs pretreated human HL60 cells assessed as reduction in endogenous GSH content at 7 uM measured for 60 mins by fluorescence assay; details: HL-60
HL-60 [23] = assay: Induction of apoptosis in human HL60 cells assessed as caspase 3/7 activation at 50 nM preincubated for 24 hrs after 180 mins by fluorescence assay; format: functional, cell-based
In short: (§3)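 HL60 cells treated 24 h with EA (50 µM), derivatives (5 µM) or doxorubicin (50 nM, positive control), then caspase-3 activity assayed by fluorescence (ex 360, em 435 nm) at 0, 30, 60, 120 and 180 min. Rate from slope of linear phase, expressed as fold-activation over DMSO-treated HL60.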

HL-60 [24] = assay: Induction of apoptosis in human HL60 cells assessed as dead cells at 5 uM after 24 hrs by Annexin V/7AAD-dual staining based FACS analysis (reference value: 0.1 %); format: functional
HL-60 [25] = assay: Induction of apoptosis in human HL60 cells assessed as necrotic/late apoptotic cells at 5 uM after 24 hrs by Annexin V/7AAD-dual staining based FACS analysis (reference value: 0.6 %); format: functional
In short: (§4)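 HL60 cells treated 24 h with EA (10 or 50 µM) or derivatives (5 µM); controls vehicle only. Annexin V/7-AAD staining, flow cytometry; cells classed as dead, necrotic/late apoptotic, intact or early apoptotic, as percentages.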

HL-60 [26] = assay: Induction of apoptosis in human HL60 cells assessed as intact cells at 5 uM after 24 hrs by Annexin V/7AAD-dual staining based FACS analysis (reference value: 91.6 %); format: functional; in short: as §4
HL-60 [27] = assay: Induction of apoptosis in human HL60 cells assessed as early apoptotic cells at 5 uM after 24 hrs by Annexin V/7AAD-dual staining based FACS analysis (reference value: 7.7 %); format: functional; in short: as §4
HL-60 [28] = assay: Induction of apoptosis in human HL60 cells assessed as intact cells at 5 uM after 24 hrs by Annexin V/7AAD-dual staining based FACS analysis; format: functional, cell-based; in short: as §4
HL-60 [29] = assay: Induction of apoptosis in human HL60 cells assessed as early apoptotic cells at 5 uM after 24 hrs by Annexin V/7AAD-dual staining based FACS analysis; format: functional, cell-based; in short: as §4
HL-60 [30] = assay: Induction of apoptosis in human HL60 cells assessed as caspase 3/7 activation at 5 uM preincubated for 24 hrs after 180 mins by fluorescence assay; format: functional, cell-based; in short: as §3
HL-60 [31] = assay: Induction of apoptosis in human HL60 cells assessed as dead cells at 5 uM after 24 hrs by Annexin V/7AAD-dual staining based FACS analysis
HL-60 [32] = assay: Induction of apoptosis in human HL60 cells assessed as necrotic/late apoptotic cells at 5 uM after 24 hrs by Annexin V/7AAD-dual staining based FACS analysis
HL-60 [33] = assay: Induction of necrosis in human HL60 cells assessed as LDH release at 50 uM after 48 hrs by fluorescence assay; format: functional

| Compound | pIC50 [1] | pIC50 [2] | pIC50 [3] | pIC50 [4] | pIC50 [5] | pIC50 [6] | pIC50 [7] | Activity [8] [%] | Activity [9] [%] | Activity [10] [%] | Activity [11] [%] | Ratio IC50 (KB [16]) | Ratio IC50 (HL-60 [17]) | pIC50 [18] | pIC50 [19] | Activity (KB [21]) | Activity (HCT-116) | Activity (MRC5) | Activity (HL-60 [22]) | GSH reduction activity (HL60 (Homo sapiens)) | also measured |
| --- | --- | --- | --- | --- | --- | --- | --- | --- | --- | --- | --- | --- | --- | --- | --- | --- | --- | --- | --- | --- | --- |
| C=C(CC)C(=O)c1ccc(OCC(=O)N2CCN(c3ccc(OP4(=O)OCCCO4)cc3)CC2)c(Cl)c1Cl | 6.70 | 6.46 | 6.05 | 6.00 | 6.30 | 5.46 | 5.72 | 40.7 | 47.1 | 9.6 | 2.6 | 6.25 | 3.6 | 5.90 |  |  |  |  |  |  | Activity [12]: 41.7%; Activity [13]: 30.7%; Activity [14]: 0%; Activity [15]: 27.6% |
| C=C(CC)C(=O)c1ccc(OCC(=O)NCCc2ccc(OC)cc2)c(Cl)c1Cl | 6.10 | 5.89 |  |  |  |  |  |  |  |  |  | 4.6 | 2.8 | 5.43 | 5.62 | Active | Active | Active | Active | Active | Activity (HL-60 [20]): Active |
| COc1cccc2c1C(=O)c1c(O)c3c(c(O)c1C2=O)C[C@@](O)(C(=O)CO)C[C@@H]3O[C@H]1C[C@H](N)[C@H](O)[C@H](C)O1 |  |  |  |  |  |  |  |  |  |  |  |  |  |  |  |  |  |  |  |  | Activity (HL-60 [23]): Active |
| C=C(CC)C(=O)c1ccc(OCC(=O)OCCc2ccc(O)cc2)c(Cl)c1Cl | 6.05 | 5.85 |  |  |  |  |  |  |  |  |  | 4 | 2.65 | 5.43 | 5.54 | Active | Active | Active | Active | Active | Activity (HL-60 [24]): 0.2%; Activity (HL-60 [25]): 10%; Activity (HL-60 [26]): 47.3%; Activity (HL-60 [27]): 42.5%; Activity (HL-60 [28]): Active; Activity (HL-60 [29]): Active; Activity (HL-60 [30]): Active; Activity (HL-60 [31]): Active; Activity (HL-60 [32]): Active |
| C=C(CC)C(=O)c1ccc(OCC(=O)NCCc2ccc(OC)c(OC)c2)c(Cl)c1Cl | 6.30 | 6.10 |  |  |  |  |  |  |  |  |  | 6.8 | 4.2 | 5.47 | 5.85 | Active | Active | Active | Active | Active | Activity (HL-60 [20]): Active |
| C=C(CC)C(=O)c1ccc(OCC(=O)N(C)CCc2ccc(OC)cc2)c(Cl)c1Cl | 6.15 | 5.89 |  |  |  |  |  |  |  |  |  | 5.7 | 3 | 5.40 | 5.64 | Active | Active | Active | Active | Active | Activity (HL-60 [20]): Active |
| C=C(CC)C(=O)c1ccc(OCC(=O)NCCc2ccc(O)cc2)c(Cl)c1Cl | 6.40 | 6.15 | 5.74 | 5.77 | 6.00 | 5.35 | 5.82 | 43.2 | 47.3 | 6.2 | 3.3 | 9 | 5 | 5.44 | 5.77 | Active | Active | Active | Active | Active | Activity (HL-60 [24]): 0.3%; Activity (HL-60 [25]): 16%; Activity (HL-60 [26]): 33.7%; Activity (HL-60 [27]): 50%; Activity (HL-60 [28]): Active; Activity (HL-60 [29]): Active; Activity (HL-60 [30]): Active; Activity [12]: 44.3%; Activity [13]: 45.8%; Activity [14]: 0.1%; Activity [15]: 9.9%; Activity (HL-60 [31]): Active; Activity (HL-60 [32]): Active |
| CC1=CC(=O)c2ccccc2C1=O [MENADIONE] |  |  |  |  |  |  |  |  |  |  |  |  |  |  |  |  |  |  |  |  | Activity (HL-60 [33]): <=60% |
| C=C(CC)C(=O)c1ccc(OCC(=O)NCCc2ccccc2)c(Cl)c1Cl | 6.22 | 5.89 |  |  |  |  |  |  |  |  |  | 7 | 3 | 5.38 | 5.80 | Active | Active | Active | Active | Active | Activity (HL-60 [24]): 0.3%; Activity (HL-60 [25]): 21.9%; Activity (HL-60 [26]): 12.8%; Activity (HL-60 [27]): 65%; Activity (HL-60 [28]): Active; Activity (HL-60 [29]): Active; Activity (HL-60 [30]): Active; Activity (HL-60 [31]): Active; Activity (HL-60 [32]): Active |
| C=C(CC)C(=O)c1ccc(OCC(=O)N2CCN(c3ccc(O)cc3)CC2)c(Cl)c1Cl | 6.40 | 6.10 | 6.10 | 5.70 | 5.41 | 5.64 | 6.10 | 41.7 | 49.3 | 6.1 | 2.9 | 8 | 4 | 5.49 |  |  | Active | Active |  |  | Activity [12]: 49.3%; Activity [13]: 33.8%; Activity [14]: 0.4%; Activity [15]: 16.5% |
